According to publication PMC4524557 (RSC advances, 2015):
Converted amounts (≈) assume the structure as drawn.

Assays:
[1] = system: S. aureus USA400 biofilms; assay: Disruption of established 24 h biofilms; format: cell-based, Staphylococcus aureus
[2] = system: Staphylococcus aureus USA200; assay: MIC determination; format: cell-based; details: USA200, read-out: MIC USA200
[3] = system: Staphylococcus aureus USA300; assay: MIC determination; format: cell-based; details: USA300, read-out: MIC SA
[4] = system: S. aureus USA300 biofilms; assay: Inhibition of biofilm formation; format: cell-based, Staphylococcus aureus; details: USA300, between 3.1 and 12.5 μM
[5] = system: Staphylococcus aureus USA400; assay: MIC determination; format: cell-based; details: USA400, read-out: MIC USA400
[6] = system: S. aureus UAMS-1 biofilms; assay: Disruption of established biofilms; format: cell-based, Staphylococcus aureus; details: UAMS-1, at 6.25 μM
[7] = system: Staphylococcus aureus UAMS-1; assay: MIC determination; format: cell-based; details: UAMS1, read-out: MIC UAMS-1
[8] = system: S. aureus USA400 biofilms; assay: Inhibition of biofilm formation; format: cell-based, Staphylococcus aureus; details: USA400, all tested concentrations from 1.56 to 12.5 μM
biofilm = details: lower concentrations ineffective; cited from earlier work
[9] = system: Staphylococcus aureus Mu50; assay: MIC determination; format: cell-based; details: MU50, read-out: MIC Mu50
[10] = system: S. aureus USA200 biofilms; assay: Disruption of established 24 h biofilms; format: cell-based, Staphylococcus aureus; details: USA200, at 6.25 μM
[11] = system: Pseudomonas aeruginosa PAO1; assay: MIC determination; format: cell-based; details: PAO1, read-out: MIC PA
[12] = system: S. aureus USA300 biofilms; assay: Disruption of established 24 h biofilms; format: cell-based, Staphylococcus aureus; details: USA300 24 h biofilm
Outline: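 USA300 from log phase was grown in wells for 24 h at 37°C to form biofilms, then washed with saline. The 10X test compound, alone or with daptomycin or vancomycin, was added with fresh TSB for another 24 h at 37°C. In combinations the test compound ran 1.56-0.20 µM and the antibiotic 6.25-0.78 µM. Daptomycin medium had 2 mM Ca2+. Wells got fresh TSB plus XTT for 2 h at 37°C, then A450 was read as % of untreated biofilm.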

Klebsiella pneumoniae = assay: MIC determination; format: cell-based; details: K. pneumoniae

Structure (SMILES) | concentration disrupting established biofilms [1] [µM] | MIC [2] [µM] | MIC [3] [µM] | inhibition of biofilm growth [4] [%] | MIC [5] [µM] | established biofilms disrupted [6] | MIC [7] [µM] | inhibition of biofilm formation [8] [%] | concentration with anti-biofilm activity (biofilm) [mg/mL] | MIC [9] [µM] | established biofilms disrupted [10] [%] | MIC [11] [µM] | biofilm disruption alone ([12]; 3.1 μM vancomycin by itself) | biofilm disruption by combination ([12]; 3.1 μM vancomycin with 0.20 μM C14-RRR) | MIC KP (Klebsiella pneumoniae) [µM]
CCCCCCCCCC(=O)N[C@@H](Cc1c[nH]c2ccccc12)C(=O)N[C@H](CC(N)=O)C(=O)N[C@@H](CC(=O)O)C(=O)N[C@@H]1C(=O)NCC(=O)N[C@@H](CCCN)C(=O)N[C@@H](CC(=O)O)C(=O)N[C@H](C)C(=O)N[C@@H](CC(=O)O)C(=O)NCC(=O)N[C@H](CO)C(=O)N[C@@H]([C@H](C)CC(=O)O)C(=O)N[C@@H](CC(=O)c2ccccc2N)C(=O)O[C@@H]1C [Daptomycin] | 6.2 to 12.5 | 0.78 (≈ 1.26 µg/mL) | 0.78 (≈ 1.26 µg/mL) | 80 | 0.78 (≈ 1.26 µg/mL) | ~ 70% | > 12.5 | 100 | 5 | 3.1 (≈ 5.02 µg/mL) | 80 | – | – | – | –
CN[C@H](CC(C)C)C(=O)N[C@H]1C(=O)N[C@@H](CC(N)=O)C(=O)N[C@H]2C(=O)N[C@H]3C(=O)N[C@H](C(=O)N[C@H](C(=O)O)c4cc(O)cc(O)c4-c4cc3ccc4O)[C@H](O)c3ccc(c(Cl)c3)Oc3cc2cc(c3O[C@@H]2O[C@H](CO)[C@@H](O)[C@H](O)[C@H]2O[C@H]2C[C@](C)(N)[C@H](O)[C@H](C)O2)Oc2ccc(cc2Cl)[C@H]1O [Vancomycin] | 6.2 to 12.5 | 0.35 (≈ 0.507 µg/mL) | 0.78 (≈ 1.13 µg/mL) | 80 | 0.78 (≈ 1.13 µg/mL) | ~ 70% | > 12.5 | 100 | – | 1.56 (≈ 2.26 µg/mL) | 80 | > 25 | unable to completely disrupt the biofilm | disrupt nearly all the biofilms | > 25
